Values after ≈ are worked out from the molar mass of the structure shown. Active and inactive are the calls of the source. No cut-off for these calls is given here.
Columns and labels:
Helicobacter pylori [1] = assay: Antimicrobial activity against Helicobacter pylori L1675 by agar dilution method; assay type: functional
Summary of the method: (§1)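 Agar dilution on BHI agar with 5% horse serum. Isolates were grown 3 days under microaerophilic conditions and restreaked for 24 h. Cells were suspended in PBS to OD600 0.1, and 10 μl was spotted onto agar with curcumin at final 50–5 μg/ml (DMSO stock). Plain and DMSO-containing agar served as growth controls. Plates ran 5 days at 37°C microaerophilic. MIC is the lowest concentration with no visible growth.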

Helicobacter pylori [2] = assay: Antimicrobial activity against Helicobacter pylori ATCC 43504 by agar dilution method; assay type: functional; summary of the method: as §1
Helicobacter pylori [3] = assay: Antimicrobial activity against Helicobacter pylori clinical isolate by agar dilution method; assay type: functional; summary of the method: as §1
[4] = Antimicrobial activity against Helicobacter pylori 26695 by agar dilution method; assay type: functional
Helicobacter pylori [5] = assay: Antimicrobial activity against Helicobacter pylori PG139 by agar dilution method; assay type: functional; summary of the method: as §1
Helicobacter pylori [6] = assay: Antimicrobial activity against Helicobacter pylori PG156 by agar dilution method; assay type: functional; summary of the method: as §1
Helicobacter pylori [7] = assay: Antimicrobial activity against Helicobacter pylori PG233 by agar dilution method; assay type: functional; summary of the method: as §1
Helicobacter pylori [8] = assay: Antimicrobial activity against Helicobacter pylori AM1 infected in C57BL/6 mouse assessed as decreased bacterial gene vacA expression at 25 mg/kg, po administered 2 weeks post infection for 7 days measured after 1 week by PCR; assay type: functional, organism-based; parameters: dose 25 mg/kg
Helicobacter pylori [9] = assay: Antimicrobial activity against Helicobacter pylori SS1 infected in C57BL/6 mouse assessed as decreased bacterial gene vacA expression at 25 mg/kg, po administered 2 weeks post infection for 7 days measured after 1 week by PCR; assay type: functional, organism-based; parameters: dose 25 mg/kg
Helicobacter pylori [10] = assay: Antimicrobial activity against Helicobacter pylori SS1 infected in C57BL/6 mouse assessed as restoration of epithelial layer of gastric tissue at 25 mg/kg, po administered 2 weeks post infection for 7 days measured after 1 week; assay type: functional, organism-based; parameters: dose 25 mg/kg; conditions: Stomach
Summary of the method: (§2)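 C57BL/6 mice were inoculated intragastrically with SS1, with PBS controls. Two weeks after the final inoculation, curcumin 25 mg/kg was fed orally for 7 consecutive days before sacrifice. Body and pyloric stomach tissue was formalin-fixed and paraffin-embedded, and 5 μm sections were stained with hematoxylin and eosin and examined at ×10 and ×20.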

Helicobacter pylori [11] = assay: Antimicrobial activity against Helicobacter pylori SS1 infected in C57BL/6 mouse assessed as inhibition of disruption in submucosal and muscularis mucosal layer of gastric tissue at 25 mg/kg, po administered 2 weeks post infection for 7 days measured after 1 week; assay type: functional, organism-based; parameters: dose 25 mg/kg; conditions: Stomach; summary of the method: as §2
Helicobacter pylori [12] = assay: Antimicrobial activity against Helicobacter pylori SS1 infected in C57BL/6 mouse assessed as decrease in glandular atrophy at 25 mg/kg, po administered 2 weeks post infection for 7 days measured after 1 week; assay type: functional, organism-based; parameters: dose 25 mg/kg; summary of the method: as §2
Helicobacter pylori [13] = assay: Antimicrobial activity against Helicobacter pylori SS1 infected in C57BL/6 mouse assessed as inhibition of inflammatory cell infiltration at 25 mg/kg, po administered 2 weeks post infection for 7 days measured after 1 week; assay type: functional, organism-based; parameters: dose 25 mg/kg; summary of the method: as §2

| MIC (Helicobacter pylori [1]) | MIC (Helicobacter pylori [2]) | MIC (Helicobacter pylori [3]) | MIC [4] | MIC (Helicobacter pylori [5]) | MIC (Helicobacter pylori [6]) | MIC (Helicobacter pylori [7]) | SMILES | Activity (Helicobacter pylori [8]) | Activity (Helicobacter pylori [9]) | Activity (Helicobacter pylori [10]) | Activity (Helicobacter pylori [11]) | Activity (Helicobacter pylori [12]) | Activity (Helicobacter pylori [13]) |
| --- | --- | --- | --- | --- | --- | --- | --- | --- | --- | --- | --- | --- | --- |
| 50 µg/mL (≈ 136 µM) | 15 µg/mL (≈ 40.7 µM) | 5 µg/mL (≈ 13.6 µM) | 20 µg/mL (≈ 54.3 µM) | 5 µg/mL (≈ 13.6 µM) | 30 µg/mL (≈ 81.4 µM) | 5 µg/mL (≈ 13.6 µM) | COc1cc(/C=C/C(=O)CC(=O)/C=C/c2ccc(O)c(OC)c2)ccc1O [CURCUMIN] | Active | Active | Active | Active | Active | Active |
|  | 0.02 µg/mL (≈ 0.0267 µM) | 0.02 µg/mL (≈ 0.0267 µM) |  |  |  |  | CC[C@H]1OC(=O)[C@H](C)[C@@H](O[C@H]2C[C@@](C)(OC)[C@@H](O)[C@H](C)O2)[C@H](C)[C@@H](O[C@@H]2O[C@H](C)C[C@H](N(C)C)[C@H]2O)[C@](C)(OC)C[C@@H](C)C(=O)[C@H](C)[C@@H](O)[C@]1(C)O [CLARITHROMYCIN] |  |  |  |  |  |  |
|  | 0.03 µg/mL (≈ 0.0821 µM) | 0.03 µg/mL (≈ 0.0821 µM) |  |  |  |  | CC1(C)S[C@@H]2[C@H](NC(=O)[C@H](N)c3ccc(O)cc3)C(=O)N2[C@H]1C(=O)O [AMOXICILLIN] |  |  |  |  |  |  |
